Experimental data published in ChEMBL document CHEMBL4627371, “Discovery of novel heat shock protein (Hsp90) inhibitors based on luminespib with potent antitumor activity” (Bioorg Med Chem Lett, 2020).
pIC50: −log10 of the molar value.

Tests used:
[1] = test system: HCT-116; assay: Cytotoxicity against human HCT116 cells assessed as cell growth inhibition; format: functional, cell-based
[2] = target: T1, Heat shock protein HSP90 (Homo sapiens, UniProt P07900+P08238); assay: Inhibition of HSP90 ATPase activity (unknown origin); format: protein assay
[3] = test system: A2780; assay: Cytotoxicity against human A2780 cells assessed as cell growth inhibition; format: functional, cell-based
[4] = target: T1, Heat shock protein HSP90; assay: Inhibition of HSP90 (unknown origin) assessed as HER2 degradation by cell-based assay
[5] = Toxicity in BALB/c nu/nu mouse xenografted with human A2780 cells assessed as mouse death at 50 mg/kg, iv administered 3 times a week for 2 weeks starting from 5 to 6 days post tumor inoculation; format: organism-based; conditions: in vivo
How it was run: (§1)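 Human A2780 ovarian adenocarcinoma cells were cultured and implanted into BALB/c-nu/nude mice, n = 6 per group. Tumor size and volume were measured 5 or 6 days later. Compounds were suspended in 1% carboxymethyl cellulose and given intravenously. Deaths and body weight were monitored. Tumor growth inhibition = [1 − (mean treated tumor volume)/(mean control tumor volume)] × 100%.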

[6] = Toxicity in BALB/c nu/nu mouse xenografted with human A2780 cells assessed as effect on body weight at 50 mg/kg, iv administered 3 times a week for 2 weeks starting from 5 to 6 days post tumor inoculation; format: organism-based; conditions: in vivo; how it was run: as §1
[7] = test system: A2780; assay: Antitumor activity against human A2780 cells xenografted in BALB/c nu/nu mouse assessed as tumor growth inhibition at 50 mg/kg, iv administered 3 times a week for 2 weeks starting from 5 to 6 days post tumor inoculation relative to control; format: functional; conditions: read-out: TGI; how it was run: as §1
[8] = test system: NCI-H1975; assay: Antitumor activity against human NCI-H1975 cells xenografted in BALB/c athymic nu/nu mouse assessed as tumor growth inhibition at 200 mg/kg, iv administered once a week for 3 weeks relative to control; format: functional; conditions: 504 h, read-out: TGI
How it was run: (§2)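 Athymic BALB/c-nu/nude mice bearing NCI-H1975 human lung carcinoma xenografts, n = 6 per group. Compounds were given i.v. at 200 mg/kg once weekly for three weeks. Deaths and body weight loss were recorded. Tumor growth inhibition was calculated from mean treated versus mean control tumor volumes.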

[9] = Toxicity in BALB/c athymic nu/nu mouse xenografted with human NCI-H1975 cells assessed as mouse death at 200 mg/kg, iv administered once a week for 3 weeks; format: organism-based; conditions: in vivo, 504 h; how it was run: as §2
[10] = Toxicity in BALB/c athymic nu/nu mouse xenografted with human NCI-H1975 cells assessed as effect on body weight at 200 mg/kg, iv administered once a week for 3 weeks; format: organism-based; conditions: in vivo, 504 h; how it was run: as §2
[11] = Toxicity in BALB/c nu/nu mouse xenografted with human A2780 cells assessed as mouse death at 50 mg/kg, iv administered 3 times a week for 3 weeks starting from 5 to 6 days post tumor inoculation; format: organism-based; conditions: in vivo; how it was run: as §1
[12] = test system: A2780; assay: Antitumor activity against human A2780 cells xenografted in BALB/c nu/nu mouse assessed as tumor growth inhibition at 50 mg/kg, iv administered 3 times a week for 3 weeks starting from 5 to 6 days post tumor inoculation relative to control; format: functional; conditions: read-out: TGI; how it was run: as §1
[13] = Toxicity in BALB/c nu/nu mouse xenografted with human A2780 cells assessed as effect on body weight at 50 mg/kg, iv administered 3 times a week for 3 weeks starting from 5 to 6 days post tumor inoculation; format: organism-based; conditions: in vivo; how it was run: as §1

Row | SMILES | pIC50 [1] | IC50 [2] | pIC50 [3] | IC50 [4] | other results
1 | CCNC(=O)c1noc(-c2cc(C(C)C)c(O)cc2O)c1-c1cc(COCC(=O)OC)no1 | 6.58 | 443 nM | – | – | –
2 | CCCn1ccc(-c2c(C(=O)NCC)noc2-c2cc(C(C)C)c(O)cc2O)n1 | 7.31 | 584 nM | 7.57 | 24 nM | –
3 | CCNC(=O)c1noc(-c2cc(C(C)C)c(O)cc2O)c1-c1cc(CF)no1 | 7.20 | 410 nM | 7.55 | 27 nM | –
4 | CCNC(=O)c1noc(-c2cc(C(C)C)c(O)cc2O)c1-c1cc(C(=O)O)no1 | – | 1870 nM | 4.70 | – | –
5 | CCNC(=O)c1noc(-c2cc(C(C)C)c(O)cc2O)c1-c1cc[nH]n1 | 7.44 | 524 nM | 7.48 | 45 nM | Activity [5]: Non-Toxic; Activity [6]: Non-Toxic; inhibition in vivo at 50 mg/kg [7]: 46.4%
6 | CCNC(=O)c1noc(-c2cc(C(C)C)c(O)cc2O)c1-c1cc(C(=O)N2CCSCC2)no1 | – | 566 nM | 6.68 | – | –
7 | CCNC(=O)c1noc(-c2cc(C(C)C)c(O)cc2O)c1-c1cc(COCC(=O)O)no1 | – | 1280 nM | – | – | –
8 | CCNC(=O)c1noc(-c2cc(C(C)C)c(O)cc2O)c1-c1cc(CN(C)C)no1 | 7.04 | 490 nM | 7.51 | 33 nM | –
9 | CCNC(=O)c1noc(-c2cc(C(C)C)c(O)cc2O)c1-c1cc(CN(CC)CC)no1 | 7.42 | 468 nM | 7.11 | 52 nM | Activity [5]: Non-Toxic; Activity [6]: Non-Toxic; inhibition in vivo at 50 mg/kg [7]: 12.8%
10 | CCNC(=O)c1noc(-c2cc(C(C)C)c(O)cc2O)c1-c1cc(C(=O)N2CCOCC2)no1 | 7.22 | 583 nM | 7.07 | 52 nM | –
11 | C=CCNCc1cc(-c2c(C(=O)NCC)noc2-c2cc(C(C)C)c(O)cc2O)on1 | – | 435 nM | – | 67 nM | –
12 | CCNC(=O)c1noc(-c2cc(C(C)C)c(O)cc2O)c1-c1cc(COS(C)(=O)=O)no1 | 6.40 | 476 nM | – | – | –
13 | CCNC(=O)c1noc(-c2cc(C(C)C)c(O)cc2O)c1-c1cn[nH]c1 | 7.37 | 469 nM | 7.42 | 13 nM | Activity [5]: Non-Toxic; inhibition in vivo at 200 mg/kg [8]: 55.4%; Activity [6]: Non-Toxic; Activity [9]: Non-Toxic; inhibition in vivo at 50 mg/kg [7]: 47.6%; Activity [10]: Non-Toxic
14 | CCNC(=O)c1noc(-c2cc(C(C)C)c(O)cc2O)c1-c1cc(CO)no1 | 7.89 | 279 nM | 8.30 | 42 nM | Activity [11]: Non-Toxic; inhibition in vivo at 50 mg/kg [12]: 47%; inhibition in vivo at 200 mg/kg [8]: 50.9%; Activity [9]: Non-Toxic; Activity [10]: Non-Toxic; Activity [13]: Non-Toxic
15 | CCNC(=O)c1noc(-c2cc(C(C)C)c(O)cc2O)c1-c1cc(C(=O)OCC)no1 | – | 447 nM | 5.05 | – | –
16 | CCNC(=O)c1noc(-c2cc(C(C)C)c(O)cc2O)c1-c1cc(CNC(C)=O)no1 | 6.78 | 500 nM | – | 71 nM | –
17 | CCNC(=O)c1noc(-c2cc(C(C)C)c(O)cc2O)c1-c1cc(CNC(C)C)no1 | 6.96 | 521 nM | 7.42 | 18 nM | –
18 | CCNC(=O)c1noc(-c2cc(C(C)C)c(O)cc2O)c1-c1cc(CNC(=O)CC)no1 | 7.11 | 382 nM | – | 50 nM | –
19 | CCNC(=O)c1noc(-c2cc(C(C)C)c(O)cc2O)c1-c1cc(CN)no1 | 7.08 | 674 nM | – | 171 nM | –
20 | CCNC(=O)c1noc(-c2cc(C(C)C)c(O)cc2O)c1-c1ccn(C(C)C)n1 | 7.72 | 543 nM | 7.35 | 14 nM | Activity [5]: Non-Toxic; Activity [6]: Non-Toxic; inhibition in vivo at 50 mg/kg [7]: 49.8%

Row | SMILES | pIC50 [1] | IC50 [2] | pIC50 [3] | IC50 [4] | other results
21 | CCNCc1cc(-c2c(C(=O)NCC)noc2-c2cc(C(C)C)c(O)cc2O)on1 | 7.35 | 475 nM | 7.35 | 23 nM | Activity [5]: Non-Toxic; Activity [6]: Non-Toxic; inhibition in vivo at 50 mg/kg [7]: 40.3%
22 | CCNC(=O)c1noc(-c2cc(C(C)C)c(O)cc2O)c1-c1cc(CN2CCN(C)CC2)no1 | 6.47 | 572 nM | – | – | –
23 | CCNC(=O)c1noc(-c2cc(C(C)C)c(O)cc2O)c1-c1cnn(C)c1 | 7.39 | 482 nM | 7.70 | 19 nM | –
24 | CCNC(=O)c1noc(-c2cc(C(C)C)c(O)cc2O)c1-c1cnn(CC)c1 | 7.59 | 532 nM | 7.52 | 13 nM | –
25 | CCNC(=O)c1noc(-c2cc(C(C)C)c(O)cc2O)c1-c1ccn(CC)n1 | 7.60 | 553 nM | 7.89 | 12 nM | –
26 | CCNC(=O)c1noc(-c2cc(C(C)C)c(O)cc2O)c1-c1ccn(C)n1 | 7.80 | 522 nM | 7.92 | 16 nM | –
27 | CCNC(=O)c1noc(-c2cc(C(C)C)c(O)cc2O)c1-c1cc(CN2CCCC2)no1 | 7.29 | 686 nM | 7.26 | 38 nM | –
28 | CCNC(=O)c1cc(-c2c(C(=O)NCC)noc2-c2cc(C(C)C)c(O)cc2O)on1 | 7.85 | 284 nM | 7.37 | 28 nM | Activity [11]: Non-Toxic; inhibition in vivo at 50 mg/kg [12]: 52%; inhibition in vivo at 200 mg/kg [8]: 44%; Activity [9]: Non-Toxic; Activity [10]: Non-Toxic; Activity [13]: Non-Toxic
29 | CCNC(=O)c1noc(-c2cc(C(C)C)c(O)cc2O)c1-c1cc(CN2CCSCC2)no1 | 7.17 | 440 nM | 7.19 | 38 nM | –
30 | CCNC(=O)c1noc(-c2cc(C(C)C)c(O)cc2O)c1-c1cc(CNCCO)no1 | 6.95 | 975 nM | – | – | –
31 | CCCNCc1cc(-c2c(C(=O)NCC)noc2-c2cc(C(C)C)c(O)cc2O)on1 | 6.93 | 465 nM | – | 24 nM | –
32 | CCNC(=O)c1noc(-c2cc(C(C)C)c(O)cc2O)c1-c1cc(CNC)no1 | 6.79 | 436 nM | – | – | –
33 | CCCN(CCC)Cc1cc(-c2c(C(=O)NCC)noc2-c2cc(C(C)C)c(O)cc2O)on1 | 6.74 | 413 nM | – | 117 nM | –
34 | CCNC(=O)c1noc(-c2cc(C(C)C)c(O)cc2O)c1-c1cc(C(N)=O)no1 | 7.10 | 657 nM | 7.82 | 52 nM | –
35 | CCNC(=O)c1noc(-c2cc(C(C)C)c(O)cc2O)c1-c1cc(CN2CCOCC2)no1 | 7.55 | 595 nM | – | 50 nM | –
36 | CCNC(=O)c1noc(-c2cc(C(C)C)c(O)cc2O)c1-c1cc(COCC(N)=O)no1 | 7.01 | 452 nM | – | 50 nM | –
37 | CCNC(=O)c1noc(-c2cc(C(C)C)c(O)cc2O)c1-c1cc(CN2CCCCC2)no1 | 7.03 | 752 nM | 7.21 | 62 nM | –
38 | CCNC(=O)c1noc(-c2cc(C(C)C)c(O)cc2O)c1-c1cnn(C(C)C)c1 | 7.68 | 542 nM | 7.68 | 19 nM | –
39 | CCNC(=O)c1noc(-c2cc(C(C)C)c(O)cc2O)c1-c1cc(CC#N)no1 | 7.10 | 470 nM | – | – | –
40 | CCNC(=O)c1noc(-c2cc(C(C)C)c(O)cc2O)c1-c1cc(C(=O)NC)no1 | 6.91 | 489 nM | 7.00 | 24 nM | –
